# Measurements from different studies.
# Lines come from different studies, so protocols differ.
# Target: Receptor-interacting serine/threonine-protein kinase 2 (RIPK2, Homo sapiens, UniProt O43353)
Compound,assay,setting,quantity,value
CN1CCN(c2cnc3c(C4CCN(C(=O)c5ccc(OC(F)(F)F)cc5N)CC4)ncnc3c2)CC1,"cell-free assay, competition with immobilised ligand",1 µM,remaining binding,100%
Cc1sc(C(=O)NC2COC2)cc1-n1cc(NC(=O)Nc2c(F)cccc2Cl)cn1,"enzyme activity, inhibitor",10 µM,remaining activity,89.3%
CCc1ccccc1C(=O)Nc1n[nH]c2c(C)c(F)c(C3C(C#N)=C(C)N(C)C(C)=C3C#N)cc12,"cell-free assay, competition with immobilised ligand",1 µM,remaining binding,100%
COc1cc(Nc2cnc(C#N)c(O[C@H](C)CN(C)C)n2)ncc1-c1cnn(C)c1,"enzyme activity, inhibitor, radiometric",10 µM,remaining activity,71%
COc1cc2ncnc(Nc3ccc(Oc4ccccc4)cc3)c2cc1OC,cell-free assay,0.5 µM,remaining signal,55.5%
CCN(CC)CCNC(=O)c1c(C)[nH]c(/C=C2\C(=O)Nc3ccc(F)cc32)c1C,"enzyme activity, inhibitor",0.3 µM,inhibition,-10%
O=C(Nc1cnn(-c2csc(C(=O)NC3COC3)c2)c1)Nc1c(F)cccc1Cl,"enzyme activity, inhibitor",5 µM,remaining activity,80.2%
CN1CC(Oc2cnc(C#N)cc2-c2ccn3nc(NC(=O)C4CC4)cc3c2)C1,"enzyme activity, inhibitor",1 µM,inhibition,81%
FC(F)c1nc2ccccc2n1-c1nc(N2CCOCC2)nc(N2CCOCC2)n1,"enzyme activity, inhibitor",10 µM,remaining activity,89%
NS(=O)(=O)c1cc(NC(=O)C2(c3ccccc3Cl)CC2)ccc1Oc1cccc(Cl)c1,"cell-free assay, competition with immobilised ligand",1 µM,remaining binding,93%
CNC(=O)c1cc2c(Oc3ccc(NC(=O)C4(C(=O)Nc5ccc(F)cc5)CC4)cc3)ccnc2cc1OC,"enzyme activity, inhibitor, radiometric",1 µM,inhibition,74%
F[C@@H]1CCN(c2nccc(-c3cnn4ncccc34)n2)C1,binding,1 µM,remaining binding,100%
N#CCCc1ccc2c(c1)-c1[nH]c3ccc([N+](=O)[O-])cc3c1CC(=O)N2,cell-free assay,0.5 µM,remaining signal,21.5%
Cc1cc(NC(=O)c2cccc3cc(-c4cccc5[nH]nc(N)c45)ccc23)ccc1F,"enzyme activity, inhibitor",0.1 µM,activity vs control,110%
O=C1Nc2ccc(Cl)cc2C1=Cc1cc(Cl)c(O)c(Cl)c1,cell-free assay,0.5 µM,remaining signal,50.2%
COc1cc(Cl)c(C(=O)N[C@@H](CN[C@H]2CC[C@@H](N)CC2)Cc2ccc(C#N)cc2)cc1-c1ccc(CN[C@H](C)c2ccc(C)cc2)o1,"enzyme activity, inhibitor",1 µM,remaining activity,100%
Cn1cnc(Br)c1C1=CN(c2ncnc3[nH]cnc23)CCS1,"enzyme activity, inhibitor, radiometric",50 nM,inhibition,16.6%
CCN(CC)c1ccc(C2=NNC(=O)CC2C)cc1[N+](=O)[O-] (stereo not shown),"enzyme activity, inhibitor",10 µM,remaining activity,91%
C[C@H](NC(=O)c1cnc2n1[C@](C)(Cc1ccc(C#N)cc1)C(=O)N2c1cc(Cl)c(F)c(Cl)c1)C(=O)NC1(c2ccccn2)CC1,"cell-free assay, competition with immobilised ligand",1 µM,remaining binding,68%
Cc1cnc(NC2CCOCC2)nc1-n1cnc(C(=O)NC(CN)c2cc(F)cc(Cl)c2)c1 (stereo not shown),"enzyme activity, inhibitor, radiometric",1 µM,remaining activity,90%
COc1cc(-c2cn(C3CCc4ccccc4N(CC(F)(F)F)C3=O)nn2)ccc1-n1ccc(C)n1 (stereo not shown),"cell-free assay, competition with immobilised ligand",1 µM,remaining binding,93%
FC(F)(F)Oc1cccc(-c2cnc3ccc(-c4ccncc4)nn23)c1,"enzyme activity, inhibitor, radiometric",1 µM,activity vs control,32%
C[C@@H]1CN(c2cc(-c3n[nH]c4ccc(OC5(C)CC5)cc34)ncn2)C[C@H](C)O1,"cell-free assay, competition with immobilised ligand",0.1 µM,remaining binding,100%
CNCc1ccc(-c2cc(-c3nc(-c4ccc(S(=O)(=O)C(C)C)cc4)cnc3N)on2)cc1,"enzyme activity, inhibitor",0.4 µM,inhibition,6%
O=C(O)[C@H]1[C@H](Cn2nnc3ccccc3c2=O)CC[C@@H]1C(=O)c1ccc(OCCC2CCOCC2)cc1,"cell-free assay, competition with immobilised ligand",1 µM,remaining binding,100%
CC(C)(C)c1nc(-c2cccc(NS(=O)(=O)c3c(F)cccc3F)c2F)c(-c2ccnc(N)n2)s1,"enzyme activity, inhibitor, radiometric",1 µM,remaining activity,5%
CCS(=O)(=O)c1cc2cc(C[C@](O)(CC(C)(C)c3ccc(F)cc3C(N)=O)C(F)(F)F)[nH]c2cn1,"cell-free assay, competition with immobilised ligand",1 µM,remaining binding,67%
Oc1ccc(-c2nc(-c3ccncc3)c(-c3ccc(F)cc3)[nH]2)cc1,cell-free assay,0.5 µM,remaining signal,46.8%
